For one data set, the system named is MOLM-13. In words: Cytotoxicity against human MOLM-13 cells assessed as inhibition of cell viability measured after 24 hrs by WST-1 assay. Type of data set: functional, cell-based. As to conditions: MOLM-13, 24 h. In short, it runs like this: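 MOLM-13 seeded at 30,000 cells/well in RPMI with 10 % FBS, 0.2 mM L-glutamine, penicillin/streptomycin. Compounds dissolved in DMSO; 24 h exposure. Viability read by WST-1. Nuclear morphology checked with Hoechst 33342 after formaldehyde fixation. IC50 from four-parameter regression of WST-1 signal. Cells were mycoplasma-tested.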
A general note: Tetrazolium dyes change colour on reduction, which living cells bring about.

The nature of data set [1]: Cytotoxicity against rat NRK cells assessed as inhibition of cell viability measured after 24 hrs by WST-1 assay. Type of data set: toxicity, cell-based. Summed up:
(§1)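 NRK and H9c2 seeded at 5000 cells/well in DMEM with 10 % FBS, 0.2 mM L-glutamine, penicillin/streptomycin. Compounds dissolved in DMSO; 24 h exposure. Viability read by WST-1. Hoechst 33342 nuclear morphology was checked after fixation. IC50 from four-parameter regression of WST-1 signal. Cells were mycoplasma-tested.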

Data set [2] concerns Mycobacterium tuberculosis. In words: Antimycobacterial activity against drug-sensitive Mycobacterium tuberculosis H37Rv assessed as bacterial growth inhibition measured after 1 week by MABA assay. As to conditions: 168 h. Type of data set: functional, organism-based. In short, it runs like this: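 Colonies grown on 7H10+OADC agar at 37 °C, then to mid-log in 7H9+OADC; about 4×10^5 CFU/mL inoculated into 7H9 with escalating compound concentrations. Incubated 37 °C for 1 week, then resazurin (0.6 mM in PBS) mixed 8:5 with 20 % Tween 80 was added and incubated overnight at 37 °C. Fluorescent resorufin read-out gave IC50.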

Data set [3] in a line: Cytotoxicity against rat H9c2 cells assessed as inhibition of cell viability measured after 24 hrs by WST-1 assay. Type of data set: toxicity, cell-based. Summed up: as §1

Where only a bound is given, the exact number is not on record here.

Broadly, the IC50 is the point on the concentration scale where inhibition reaches its midpoint.

For `[O-][n+]1c2cccc(O)c2[n+]([O-])c2cccc(O)c21`, the IC50 with MOLM-13 came to 2 µM; in data set [2], 170 nM. The IC50 at 24 h in data set [1] and in data set [3] was more than 50 µM throughout.
With `COc1cccc2c1[n+]([O-])c1cccc(O)c1[n+]2[O-]`, the figures for the IC50 (in the data set on MOLM-13; in data set [2]) were 1.4 µM and 14 nM, respectively. Moreover, the half-inhibitory concentration (IC50) at 24 h in data set [1] was found to be 77 µM; in data set [3] it was 46 µM.
With `[O-][n+]1c2ccccc2[n+]([O-])c2c(O)cccc21`, the values for the IC50 (with MOLM-13; in data set [2]) were 11 µM and 260 nM, respectively. Moreover, the IC50 at 24 h was 79 µM in data set [1] and more than 100 µM in data set [3].
For the compound `COc1cc2c(cc1O)[n+]([O-])c1ccccc1[n+]2[O-]`, the IC50 in the data set with MOLM-13 is more than 100 µM; in data set [2], 11100 nM.
Take `CC(=O)Oc1cc(OC(C)=O)c2c(c1)[n+]([O-])c1ccccc1[n+]2[O-]`: the IC50 with MOLM-13 amounted to 35 µM; in data set [2] it was 5000 nM.
Take `CCOCOc1cc(OC)c2c(c1)[n+]([O-])c1ccccc1[n+]2[O-]`: the IC50 in the data set with MOLM-13 was 5.1 µM; in data set [2], 60 nM. For the same compound, the concentration for half-maximal inhibition (IC50) at 24 h in data set [1] and in data set [3] was more than 25 µM throughout.
Take `[O-][n+]1c2ccccc2[n+]([O-])c2c(O)cc(O)cc21`: the values for the IC50 (with MOLM-13; in data set [2]) were 11 µM and 560 nM, respectively.
For the compound `CCOC(=O)COc1cc(OCC(=O)OCC)c2c(c1)[n+]([O-])c1ccccc1[n+]2[O-]`, the values for the IC50 (in the data set with MOLM-13; in data set [2]) were 2 µM and 2880 nM, respectively. The IC50 at 24 h in data set [1] and in data set [3] was more than 200 µM throughout.
With `COc1cc(O)c2c(c1)[n+]([O-])c1ccccc1[n+]2[O-]`, the IC50 is 3.8 µM in the data set on MOLM-13 and 50 nM in data set [2]. For the same compound, the 50% inhibitory concentration (IC50) at 24 h is 38 µM in data set [1] and 81 µM in data set [3].
Taken in the same sequence, the figures for `CCOC(=O)COc1cc(O)c2c(c1)[n+]([O-])c1ccccc1[n+]2[O-]` were 5.7 µM, 170 nM, 194 µM and 89 µM.
In the case of `CCOC(=O)COc1cc(OC)c2c(c1)[n+]([O-])c1ccccc1[n+]2[O-]`, the IC50 in the data set with MOLM-13 was determined as 10 µM; in data set [2], 250 nM.
`CC(=O)Oc1cc(O)c2c(c1)[n+]([O-])c1ccccc1[n+]2[O-]`: the IC50 in the data set with MOLM-13 was determined as 16 µM; in data set [2], 850 nM.
Consider `COc1cc(O)cc2c1[n+]([O-])c1ccccc1[n+]2[O-]`, for which the IC50 with MOLM-13 was more than 100 µM; in data set [2], 1910 nM. Also, the IC50 at 24 h is more than 100 µM in data set [1] and more than 200 µM in data set [3].
Take `CCOc1cc(O)c2c(c1)[n+]([O-])c1ccccc1[n+]2[O-]`: the IC50 with MOLM-13 came to 2 µM; in data set [2], 40 nM. The IC50 at 24 h was found to be 87 µM in data set [1] and 103 µM in data set [3].
Consider `COc1cccc2c1[n+]([O-])c1ccccc1[n+]2[O-]`, for which the figures for the half-maximal inhibitory concentration (IC50) (with MOLM-13; in data set [2]) were 1.4 µM and 40 nM, respectively. In addition, the IC50 at 24 h in data set [1] worked out at 32 µM; in data set [3], 12 µM.
As for `COc1cc(OC(C)=O)c2c(c1)[n+]([O-])c1ccccc1[n+]2[O-]`, the IC50 is 6.5 µM in the data set with MOLM-13 and 80 nM in data set [2]. The IC50 at 24 h in data set [1] came to 36 µM; in data set [3], 55 µM.
For `CCOC(=O)COc1cc(OC)cc2c1[n+]([O-])c1ccccc1[n+]2[O-]` the same measures were 1.4 µM, 2410 nM, 14 µM and 19 µM.
Turning to `CCOCOc1cc(O)c2c(c1)[n+]([O-])c1ccccc1[n+]2[O-]`, the IC50 is 3.8 µM in the data set with MOLM-13 and 20 nM in data set [2]. Also, the IC50 at 24 h in data set [1] and in data set [3] was more than 25 µM in each case.
For the compound `COc1cc(OC)c2c(c1)[n+]([O-])c1ccccc1[n+]2[O-]`, the figures for the IC50 (in the data set on MOLM-13; in data set [2]) were 6 µM and 120 nM, respectively. In addition, the values for the half-maximal inhibitory concentration (IC50) at 24 h in data set [1] and in data set [3] were 46 µM and 108 µM, respectively.
For `COCOc1cc(O)c2c(c1)[n+]([O-])c1ccccc1[n+]2[O-]` the same measures were 5.2 µM, 110 nM, more than 100 µM and more than 50 µM.
As for `[O-][n+]1c2ccccc2[n+]([O-])c2cc(O)c(O)cc21`, the IC50 was more than 50 µM in the data set with MOLM-13 and more than 50000 nM in data set [2].

For the origin of these results see ChEMBL document CHEMBL6153049, “Functionalized regioisomers of the natural product phenazines myxin and iodinin as potent inhibitors of Mycobacterium tuberculosis and human acute myeloid leukemia cells” (Eur J Med Chem, 2025).
